Laboratory results from ChEMBL document CHEMBL1124955, “2-substituted-1-naphthols as potent 5-lipoxygenase inhibitors with topical antiinflammatory activity” (J Med Chem, 1990).

Key:
[1] = target: T1, Cyclooxygenase (Bos taurus, UniProt O62664+O62698); assay: In vitro inhibition of Prostaglandin G/H synthase in BSV cell line.; assay type: cell-based
T1 sequence (O62664 whole entry): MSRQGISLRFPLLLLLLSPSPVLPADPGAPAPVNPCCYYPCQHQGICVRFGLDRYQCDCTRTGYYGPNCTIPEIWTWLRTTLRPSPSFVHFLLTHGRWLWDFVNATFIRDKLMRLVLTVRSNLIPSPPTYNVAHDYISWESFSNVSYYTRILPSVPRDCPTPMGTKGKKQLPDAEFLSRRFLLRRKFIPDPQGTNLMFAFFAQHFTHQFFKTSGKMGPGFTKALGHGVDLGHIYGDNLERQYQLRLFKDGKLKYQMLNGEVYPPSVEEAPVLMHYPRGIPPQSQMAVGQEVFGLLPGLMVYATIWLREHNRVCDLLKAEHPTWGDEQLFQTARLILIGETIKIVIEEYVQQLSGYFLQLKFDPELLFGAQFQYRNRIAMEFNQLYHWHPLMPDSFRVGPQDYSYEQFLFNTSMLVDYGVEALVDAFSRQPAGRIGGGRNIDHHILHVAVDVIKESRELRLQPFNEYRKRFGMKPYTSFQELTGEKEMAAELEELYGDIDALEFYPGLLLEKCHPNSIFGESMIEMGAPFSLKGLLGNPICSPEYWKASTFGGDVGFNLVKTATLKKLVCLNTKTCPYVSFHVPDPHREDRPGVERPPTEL
T1 sequence (O62698 whole entry): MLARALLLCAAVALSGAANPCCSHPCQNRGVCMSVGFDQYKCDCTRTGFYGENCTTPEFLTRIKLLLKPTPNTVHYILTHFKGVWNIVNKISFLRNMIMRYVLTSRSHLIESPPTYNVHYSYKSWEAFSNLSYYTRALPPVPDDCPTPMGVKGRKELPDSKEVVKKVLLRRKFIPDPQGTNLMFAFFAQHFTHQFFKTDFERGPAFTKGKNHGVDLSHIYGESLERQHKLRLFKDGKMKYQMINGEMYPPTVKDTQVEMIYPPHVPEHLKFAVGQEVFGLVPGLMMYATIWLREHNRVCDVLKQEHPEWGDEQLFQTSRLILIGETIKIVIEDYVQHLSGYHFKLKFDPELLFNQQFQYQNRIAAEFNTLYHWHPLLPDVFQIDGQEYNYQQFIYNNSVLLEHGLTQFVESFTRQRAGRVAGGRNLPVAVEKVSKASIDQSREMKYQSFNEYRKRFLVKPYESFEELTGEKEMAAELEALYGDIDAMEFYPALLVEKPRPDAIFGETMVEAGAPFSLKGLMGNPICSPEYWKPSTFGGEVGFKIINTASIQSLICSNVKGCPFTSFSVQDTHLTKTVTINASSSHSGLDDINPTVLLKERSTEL

[2] = target: T2, Polyunsaturated fatty acid 5-lipoxygenase (Rattus norvegicus, UniProt P12527); assay: Ability to inhibit 5-lipoxygenase by using a crude preparation of the cytosolic enzyme from the rat basophilic leukemia (RBL-1) cell line; assay type: cell-based
T2 sequence (P12527 whole entry): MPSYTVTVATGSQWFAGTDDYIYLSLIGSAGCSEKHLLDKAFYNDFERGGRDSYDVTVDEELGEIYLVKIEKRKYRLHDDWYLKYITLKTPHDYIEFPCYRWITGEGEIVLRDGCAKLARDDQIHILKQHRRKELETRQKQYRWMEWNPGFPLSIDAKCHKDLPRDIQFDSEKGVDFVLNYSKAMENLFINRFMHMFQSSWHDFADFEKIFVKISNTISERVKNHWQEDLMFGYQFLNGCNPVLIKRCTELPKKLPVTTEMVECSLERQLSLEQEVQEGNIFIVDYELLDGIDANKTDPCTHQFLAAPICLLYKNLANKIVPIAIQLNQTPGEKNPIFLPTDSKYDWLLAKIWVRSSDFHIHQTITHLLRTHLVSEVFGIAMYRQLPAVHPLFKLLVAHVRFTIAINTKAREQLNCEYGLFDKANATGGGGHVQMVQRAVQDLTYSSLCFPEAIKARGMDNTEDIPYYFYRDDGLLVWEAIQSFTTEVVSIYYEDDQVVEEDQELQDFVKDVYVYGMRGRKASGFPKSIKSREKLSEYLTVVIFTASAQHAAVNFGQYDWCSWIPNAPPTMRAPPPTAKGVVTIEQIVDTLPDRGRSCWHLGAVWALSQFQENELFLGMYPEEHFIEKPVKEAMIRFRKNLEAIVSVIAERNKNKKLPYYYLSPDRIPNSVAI
Outline: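 Crude cytosolic enzyme (supernatant) from RBL-1 cells, amount giving net 3300–3800 dpm 5-HETE (9–20 μg cell protein/assay). Enzyme is preincubated 5 min at 37 °C, pH 7.0, with compound (in 5% DMSO/Tris pH 8.5) in phosphate buffer with EDTA, gelatin, glutathione, CaCl2 and 0.012 mM indomethacin. Reaction is started with 0.042 mM final [14C]arachidonic acid and stopped by freezing after 2 min.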

[3] = test system: Mus musculus; assay: Effective dose to inhibit 50% of mouse arachidonic acid induced ear edema assay; assay type: functional
Outline: (§1)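 Groups of 10 male CF1 mice (18–20 g). Compound in acetone is applied topically to both ears just before 1 mg arachidonic acid in acetone is applied to one ear; the other ear serves as control. Mice are killed 60 min later and 6-mm ear punches weighed; swelling is the weight difference. %Inhibition = [(C−T)/C]×100, with Student's t test.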

[4] = test system: Mus musculus; assay: Percentage inhibition of the mouse arachidonic acid induced ear edema assay (AA) at a dose of 100 ug/ear; assay type: functional; outline: as §1
[5] = target: Cyclooxygenase (Bos taurus) (UniProt O62664+O62698); assay: Ability to inhibit Prostaglandin G/H synthase by using the bovine seminal vesicle enzyme assay on BSV cell line at a concentration of 75 uM; assay type: tissue-based
Outline: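 Bovine seminal vesicle cyclooxygenase (40 μg) with Tris pH 8.5 and cofactors (glutathione, epinephrine, EDTA) is chilled on ice. Compound in DMSO diluted with Tris is added, then preincubated 2 min at 37 °C. [14C]arachidonic acid (0.2 μCi/mL in 0.1 mM sodium arachidonate) is added and the reaction runs 10 min. Duplicates are run; values are the percent inhibition at the concentration shown.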

[6] = target: T3, Polyunsaturated fatty acid 5-lipoxygenase (Rattus norvegicus) (UniProt P12527); assay: Ability to inhibit 5-lipoxygenase by using a crude preparation of the cytosolic enzyme from the rat basophilic leukemia (RBL-1) cell line at a concentration of 25 uM; assay type: cell-based
T3 sequence (whole entry): T2 sequence (P12527 whole entry)

[7] = test system: Mus musculus; assay: percentage inhibition of the mouse arachidonic acid induced ear edema assay (AA) (Dose is 100 ug/ear); assay type: functional; outline: as §1

IC50 [1] [µM] | IC50 [2] [µM] | inhibition [5] [%] | inhibition [6] [%] | SMILES | ED50 [3] [ug ear-1] | Inhibition [4] [%] | Inhibition [7] [%]
18 | 0.056 | – | – | C=CCc1ccc2ccccc2c1O | 4.4 | 91 | –
– | 0.7 | 0 | – | COc1c(OC)c(OC(C)=O)c2cc(Cl)ccc2c1OC(C)=O [LONAPALENE] | 100 | 50 | –
57 | 0.25 | – | – | OCc1ccccc1/C=C/Cc1cc2c(cc1O)CCO2 | 55 | 52 | –
– | 20 | 26 | – | O=C(c1ccccc1)c1ccc2ccccc2c1O | – | 30 | –
– | – | 15 | 2 | O=C(O)c1c(Cc2ccccc2)ccc2ccccc12 | – | 0 | –
– | 55 | 0 | – | COc1c(Cc2ccccc2)ccc2ccccc12 | – | 5 | –
– | 2.7 | 27 | – | CCOC(=O)CCC/C(=N\O)c1ccc2ccccc2c1O | – | 29 | –
– | – | – | 47 | COc1ccc2c(c1)c(CC(=O)O)c(C)n2C(=O)c1ccc(Cl)cc1 [INDOMETHACIN] | 780 | 20 | –
3.4 | 0.019 | – | – | Oc1c(Cc2ccccc2)ccc2ccccc12 | 9.4 | 82 | –
– | – | 12 | 23 | CCOC(=O)CCCC(=O)c1ccc2ccccc2c1O | – | 13 | –
– | – | – | 13 | CC(=O)Nc1c(Cc2ccccc2)ccc2ccccc12 | – | 8 | –
– | 40 | 28 | – | OCCOc1c(Cc2ccccc2)ccc2ccccc12 | – | 12 | –
18 | 0.011 | – | – | CCOC(=O)CCCCc1ccc2ccccc2c1O | 40 | 74 | –
– | 63 | 22 | – | Oc1ccccc1Cc1ccccc1 | – | 32 | –
16 | 3.9 | – | – | Oc1ccc2ccccc2c1Cc1ccccc1 | – | – | 23
– | 25 | 0 | – | CCOC(=O)c1ccc2ccccc2c1O | – | 0 | –
– | – | 31 | – | O=C1CCN(c2ccccc2)N1 [PHENIDONE] | 41 | 58 | –
– | 0.29 | 16 | – | O=C1C=C(Cc2ccccc2)C(=O)c2ccccc21 | – | 59 | –
